Many of the other results were omitted from the sample, so hits are more common in it than they were.
AP complement = orthogonal test for alternative complement pathway inhibitors; Human serum alternative complement pathway, LPS-coated ELISA, C3 deposition; tested in compound mixtures; hit rate 0.08% among 62,000; AID 1235; inhibition, % at 5 µM;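 active = inhibition above 30% in each of the two pooled mixtures holding the compound, so the lower value exceeds 30%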;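 also: 0% = serum in Mg-EGTA without compound and 100% = EDTA serum blank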
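Medium: diluted human serum in Mg2+-EGTA GVB++. Assay system: human serum complement alternative pathway, C3 deposition onto LPS. Also added: Plate-bound LPS. Technique: Anti-C3 ELISA, OD 450 nm. Measure: percent inhibition. Incubation: 1 h at 37 °C. Dosing: 5 µM each compound, pools of ten, 50 µM per pool.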
D1 allo mod = allosterically modulates the human D1 dopamine receptor | P21728 | HEK293 D1, CRE-luciferase, dopamine EC30 potentiation; actives deviate in either direction | B-score at 10 µM | hit rate 5.9% among 58,000 | AID 641;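 active = luminescence count or its row- and column-corrected plate score outside the 99.7% band of the plate's sample wells, on either side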
Target sequence (P21728 whole entry, looked up): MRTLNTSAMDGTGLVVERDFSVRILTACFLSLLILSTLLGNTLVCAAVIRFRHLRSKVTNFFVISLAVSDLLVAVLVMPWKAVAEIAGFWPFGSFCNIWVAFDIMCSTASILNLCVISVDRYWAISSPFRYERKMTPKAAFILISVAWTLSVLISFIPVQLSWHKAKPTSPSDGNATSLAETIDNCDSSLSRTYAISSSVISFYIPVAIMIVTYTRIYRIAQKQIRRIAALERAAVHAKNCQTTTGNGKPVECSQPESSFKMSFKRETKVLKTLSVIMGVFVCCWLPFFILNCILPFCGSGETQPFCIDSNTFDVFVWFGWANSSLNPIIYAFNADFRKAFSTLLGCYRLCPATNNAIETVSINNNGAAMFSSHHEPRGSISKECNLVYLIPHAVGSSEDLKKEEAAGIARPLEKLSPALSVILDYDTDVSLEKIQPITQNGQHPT
WNV protease inh = inhibitors of West Nile virus NS2B-NS3 protease. z-score (test concentration not listed). hit rate 0.18% among 65,000. P06935. WNV NS2B-NS3 protease, fluorogenic substrate Ex360/Em465; stronger effect = lower value. AID 577; in the data active = z-score below about -3
DAT uptake mod = changed human dopamine transporter uptake under cocaine IC80. LLC-PK1 hDAT cells, [14C]-dopamine uptake with cocaine IC80; actives deviate in either direction. B-score at 10 µM. hit rate 1.3% among 110,000. AID 449768;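 active = Z score or B-score, a plate-position-corrected score, falls beyond the plate's 99.7% confidence bounds, in either direction; inactive = both scores lie inside the 99.7% bounds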;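 also: scored against the spread of the other compound wells on the same plate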
* = called active by the depositor.

For O=C(COc1ncnc2scc(-c3ccc(Cl)cc3)c12)NCc1ccco1 the results were DAT uptake mod -0.2.
For CC(C)c1nc2oc3c(NCc4cccnc4)ncnc3c2c2c1CCC2 the results were AP complement 9, WNV protease inh 1.5 and DAT uptake mod -0.44.
For C=CCN(C(=O)CSc1nc2[nH]ncc2c(=O)n1-c1ccccc1OC)c1ccccc1 the results were AP complement 9, D1 allo mod -0.18 and WNV protease inh -0.18.
O=C(CCN1CCC(c2ccccc2)C1)c1cccs1 (stereo unspecified) was read as AP complement -10, D1 allo mod -4.7*, WNV protease inh -0.0017 and DAT uptake mod -0.022.
`O=C(NCc1ccco1)c1cccn2c(=O)c3sccc3nc12` gave AP complement 13, D1 allo mod 5*, WNV protease inh 0.51 and DAT uptake mod 1.1.
For Cc1nc(Nc2ccncc2)c2oc3ccccc3c2n1 the results were AP complement 10, D1 allo mod 1.1 and DAT uptake mod -0.3.
Clc1cccc(-c2nc(-c3ccccn3)no2)c1 was read as AP complement 4, D1 allo mod -6.9*, WNV protease inh -0.76 and DAT uptake mod -0.097.
For O=C(OCc1cccs1)c1ccccc1NS(=O)(=O)c1ccc2c(c1)OCCO2 the results were AP complement 12, D1 allo mod 2.4, WNV protease inh -0.56 and DAT uptake mod 0.92.
Screening COc1cccc2c1OC1(C)CC2/C(=C(\C)O)C(=O)N1 (stereo unspecified) returned AP complement 15, WNV protease inh -0.15 and DAT uptake mod 0.73.
`Cc1cc(-c2ccccc2)c2c3c(c(-c4ccccc4)n2n1)c(=O)n(C)c(=O)n3C` gave DAT uptake mod 0.045.
`CN1CCN(c2ncnc3c2cnn3-c2ccc(Cl)cc2)CC1` gave AP complement 0, D1 allo mod -6.2*, WNV protease inh -0.31 and DAT uptake mod -0.032.
Screening Cc1cc(C(=O)Nc2ccccn2)cs1 returned AP complement 4, D1 allo mod -3.8*, WNV protease inh 0.33 and DAT uptake mod 0.8.
For CCC(=O)NC(=S)Nc1ccc(Cl)cn1 the results were DAT uptake mod 2.2*.
For Cc1ccc(-c2noc(CCC(=O)NCCCN3CCN(c4ccc(F)cc4)CC3)n2)cc1 the results were AP complement 4, D1 allo mod -5*, WNV protease inh -0.87 and DAT uptake mod 0.8.
Screening CCCCCCn1c(SCC(C)C)nc2c1c(=O)[nH]c(=O)n2C returned AP complement 9, D1 allo mod 27*, WNV protease inh 1.4 and DAT uptake mod 0.29.
For O=C(NCCOc1ccccc1)c1ccc2c(c1)OCO2 the results were AP complement 1, D1 allo mod -7.5*, WNV protease inh 0.27 and DAT uptake mod 0.25.
CCOC(=O)COc1ccc(C(=O)NC2CCCCC2)cc1 was read as AP complement -13, D1 allo mod -5.6*, WNV protease inh -0.08 and DAT uptake mod -0.13.
Screening Cn1cnc2c1c(=O)n(Cc1ccccc1)c(=O)n2C returned AP complement 21, WNV protease inh -0.05 and DAT uptake mod -1.2.
For Cc1ccccc1N1CCN(C(=O)c2ccccc2NC(=O)C2CC=CCC2C(=O)O)CC1 (stereo unspecified) the results were DAT uptake mod 2.1*.
Cc1cccc(-c2c3c(=O)n(C)c(=O)n(C)c3c3c(C)cc(C)nn23)c1 was read as AP complement 2, D1 allo mod 3.6* and WNV protease inh 1.3.
c1coc(-c2nnc3sc(Cc4cccs4)nn23)c1 was read as WNV protease inh 1.1 and DAT uptake mod 1.7.
Screening Cc1ccnc(NS(=O)(=O)c2ccc(NC(=O)C34CC5CC(C)(CC(C)(C5)C3)C4)cc2)n1 returned DAT uptake mod 2.8*.
`O=C1c2ccccc2N(Cc2ccc(Cl)cc2)C2=NCCN12` gave AP complement 5, D1 allo mod 11* and WNV protease inh 1.4.
O=C(CSc1ncn[nH]1)N1CCN(S(=O)(=O)c2ccccc2)CC1 was read as DAT uptake mod 0.028.
Screening O=C(Nc1ccccc1OC(F)F)c1ccc(Br)o1 returned AP complement 6, D1 allo mod 1.4, WNV protease inh 0.01 and DAT uptake mod -2.5*.
Screening c1ccc(-c2nnc3n2N=C(c2ccc4c(c2)OCO4)CS3)nc1 returned WNV protease inh 0.58 and DAT uptake mod -0.18.
COc1ccc(OC(=O)c2cc(S(=O)(=O)N3CCCC3)ccc2Cl)cc1 was read as DAT uptake mod -2.3*.
`CCOC(=O)N1CCN(S(=O)(=O)c2cc(Cl)c(OC)cc2Cl)CC1` gave AP complement -3, D1 allo mod 0.94, WNV protease inh 0.38 and DAT uptake mod 1.6*.
CC(C)CCNC(=O)CCCOc1cc(=O)n(C)c2ccccc12 was read as AP complement 12, D1 allo mod -0.83 and WNV protease inh -0.52.
For CC(=O)NCCn1c(SCc2ccc(C)cc2)nc2ccccc2c1=O the results were DAT uptake mod -0.59.
`Cn1c(=O)n(Cc2ccccc2)c(=O)c2c1nc(NCC1CCCO1)n2Cc1ccccc1` (stereo unspecified) gave AP complement -3, D1 allo mod 0.95, WNV protease inh -0.06 and DAT uptake mod -0.21.
COc1ccccc1N1CCN(c2nc3ccccc3nc2C(C#N)C(=O)OC(C)C)CC1 (stereo unspecified) was read as AP complement -5, D1 allo mod -0.76, WNV protease inh -0.41 and DAT uptake mod 0.058.
Screening O=C(O)CN(c1ccccn1)S(=O)(=O)c1ccccc1 returned DAT uptake mod -0.81.
`CN(C)CCNc1ncnc2c1cnn2-c1ccc(Cl)cc1` gave AP complement -4, D1 allo mod -4.7*, WNV protease inh 0.91 and DAT uptake mod -0.51.
Cc1cc(NC(=O)Cc2cccs2)nn1CC(=O)NCc1ccco1 was read as AP complement -1, D1 allo mod -0.46, WNV protease inh 1.1 and DAT uptake mod 0.24.
Screening COc1ccc(C2CC(c3ccc(Br)cc3)Nc3nc(N)nn32)cc1 (stereo unspecified) returned AP complement 2, D1 allo mod -0.14, WNV protease inh 0.83 and DAT uptake mod -0.17.
For Nc1nonc1-c1nc2ccccc2n1CC(=O)N/N=C\c1ccc(-c2ccc(Cl)cc2)o1 the results were DAT uptake mod 0.14.
`CCCOc1ccc(-c2nnc(-c3ccco3)o2)cc1` gave AP complement 0, D1 allo mod -4.7*, WNV protease inh 1.2 and DAT uptake mod 1.2.
O=C(Nc1nnc(-c2ccc(Cl)cc2)o1)C1CCCCC1 was read as AP complement 2, D1 allo mod -0.52, WNV protease inh -0.97 and DAT uptake mod -0.19.
Screening CC1CCN(CC(O)COc2ccc(F)cc2)CC1 (stereo unspecified) returned AP complement 12, D1 allo mod -5.6*, WNV protease inh -0.58 and DAT uptake mod -0.32.
Screening O=C(NCc1ccccc1)c1ccc(CN2CCOCC2)cc1 returned AP complement 11, D1 allo mod 0.18, WNV protease inh -0.09 and DAT uptake mod 0.4.
COc1cccc(OC)c1C(=O)Nc1cc(Cl)ccc1N1CCOCC1 was read as AP complement 9, D1 allo mod -0.017, WNV protease inh 0.09 and DAT uptake mod 0.31.

From PubChem BioAssay
